Drawing on ChEMBL document CHEMBL1154414, “In vitro and in vivo activities of T-705 against arenavirus and bunyavirus infections” (Antimicrob Agents Chemother, 2007), this text covers Activity and log10CCID50 for 2 molecules.

For assay [1], the system named is Punta Toro virus. Put plainly: Antiviral activity against 500 PFU Punta Toro virus Adames infected C57BL/6 mouse assessed as mean serum ALT levels at 10 mg/kg, po twice daily administered 24 hrs post viral challenge measured on day 3 of viral infection. The format is functional. In outline:
(§1)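 Subcutaneous PTV infection was followed by oral gavage twice daily with drug suspended in 0.4% CMC. Serum was collected from 5 sacrificed mice per group (10 placebo) on day 3 or 4. ALT activity was measured by kinetic assay, and sham-infected mice set the baselines.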

The subject of assay [2] is Pichinde virus. Nature of the assay: Antiviral activity against Pichinde virus An 4763 infected Syrian golden hamster assessed as mean viral titer per 0.1 g of liver at 50 mg/kg, po twice daily for 7 days administered 24 hrs post viral-challenge measured on day 7 of viral infection. The format is functional. Put shortly:
(§2)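 Hamsters (groups of 15, placebo 25-30) were dosed orally by gavage twice daily (drug suspended in 0.4% CMC) after bilateral intraperitoneal challenge with 65 PFU. Five per group were killed on day 7. Liver homogenate or serum was serially diluted onto triplicate B-SC-1 wells, CPE was read at 6-8 days, and the 50% endpoint was taken. Range was 2.8-9.5 log10 CCID50/0.1 g or 0.1 ml, with undetectable assigned <2.8.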

In assay [3] the test system is Pichinde virus. Nature of the assay: Antiviral activity against Pichinde virus An 4763 infected Syrian golden hamster assessed as mean viral titer per 0.1 g of liver at 20 mg/kg, po twice daily for 7 days administered 72 hrs post viral-challenge measured on day 7 of viral infection. Type of assay: functional. Put shortly:
as §2

Assay [4] concerns Punta Toro virus. Put plainly: Antiviral activity against Punta Toro virus Adames infected Syrian golden hamster assessed as mean serum ALT levels at 30 mg/kg, po twice daily administered 4 hrs before viral challenge measured on day 4 of viral infection. Type of assay: functional. Put shortly: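 Hamsters were challenged subcutaneously with 50 PFU and dosed twice daily by oral gavage in 0.4% CMC. Five per group were sacrificed on day 3 or 4. Livers were scored 0-4 for icterus, and serum ALT was measured by kinetic assay against three sham-infected baseline animals.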

In assay [5] the test system is Pichinde virus. Nature of the assay: Antiviral activity against Pichinde virus An 4763 infected Syrian golden hamster assessed as mean viral titer per 0.1 mL of serum at 50 mg/kg, po twice daily for 7 days administered 24 hrs post viral-challenge measured on day 7 of viral infection. Type of assay: functional. Put shortly:
as §2

The test system of assay [6] is Punta Toro virus. Put plainly: Antiviral activity against 50 PFU Punta Toro virus Adames infected C57BL/6 mouse assessed as mean serum ALT levels at 10 mg/kg, po twice daily administered 24 hrs post viral challenge measured on day 3 of viral infection. Type of assay: functional. In outline:
as §1

The test system of assay [7] is Punta Toro virus. Nature of the assay: Antiviral activity against 50 PFU Punta Toro virus Adames infected C57BL/6 mouse assessed as survival at 30 mg/kg, po twice daily for 5 days administered 24 hrs post viral challenge. Also noted: dose 30 mg/kg. The format is functional, organism-based. Put shortly:
(§3)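 Groups of 15 mice (25–30 placebo) were inoculated subcutaneously with PTV. Drug in 0.4% carboxymethylcellulose was given by oral gavage twice daily.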

The test system of assay [8] is Punta Toro virus. Nature of the assay: Antiviral activity against 500 PFU Punta Toro virus Adames infected C57BL/6 mouse assessed as mean viral titer per 0.1 mL of serum at 30 mg/kg, po twice daily administered 24 hrs post viral challenge measured on day 3 of viral infection. The format is functional. In outline:
(§4)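 Mice were infected subcutaneously with PTV and dosed by oral gavage twice daily; 5 per group (10 placebo) were killed on day 3 or 4. Liver homogenate or serum was serially diluted onto triplicate LLC-MK2 monolayers, and CPE was read 6–8 days later. 50% endpoints gave log10 CCID50 per 0.1 g liver or 0.1 ml serum. Detection range was 2.8–9.5; undetectable samples were assigned <2.8.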

In assay [9] the test system is Pichinde virus. Put plainly: Antiviral activity against Pichinde virus An 4763 infected Syrian golden hamster assessed as animals with detectable virus level in serum at 20 mg/kg, po twice daily for 7 days administered 72 hrs post viral-challenge measured on day 7 of viral infection. Type of assay: functional. In outline: as §2
Assay [10] relates to Punta Toro virus. Nature of the assay: Antiviral activity against 50 PFU Punta Toro virus Adames infected C57BL/6 mouse assessed as mean viral titer per 0.1 g of liver at 30 mg/kg, po twice daily administered 24 hrs post viral challenge measured on day 3 of viral infection. Type of assay: functional. In outline:
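Mice were infected subcutaneously with PTV and dosed by oral gavage twice daily with drug in 0.4% CMC. Five per group (10 placebo) were sacrificed on day 3 or 4. Serially diluted liver homogenate or serum went into triplicate LLC-MK2 wells, and CPE 50% endpoints were read at 6–8 days. The range was 2.8–9.5 log10 CCID50/0.1 g or 0.1 ml, with undetectable samples set to 2.8 and saturated samples to 9.5.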

Assay [11] has as its system Pichinde virus. Put plainly: Antiviral activity against Pichinde virus An 4763 infected Syrian golden hamster assessed as mean day of death at 20 mg/kg, po twice daily for 7 days administered 24 hrs post viral-challenge. The format is functional. In outline:
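Groups of 15 hamsters (placebo 25-30) were challenged intraperitoneally (bilateral, 65 PFU) and dosed twice daily by oral gavage in 0.4% CMC for 5 to 7 days.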

Assay [12] concerns Punta Toro virus. Put plainly: Antiviral activity against 5000 PFU Punta Toro virus Adames infected C57BL/6 mouse assessed as mean viral titer per 0.1 g of liver at 30 mg/kg, po twice daily administered 24 hrs post viral challenge measured on day 3 of viral infection. The format is functional. In outline: as §4
The test system of assay [13] is Pichinde virus. Put plainly: Antiviral activity against Pichinde virus An 4763 infected Syrian golden hamster assessed as mean viral titer per 0.1 mL of serum at 20 mg/kg, po twice daily for 7 days administered 24 hrs post viral-challenge. Type of assay: functional. In outline: as §2
Assay [14] deals with Punta Toro virus. Put plainly: Antiviral activity against 500 PFU Punta Toro virus Adames infected C57BL/6 mouse assessed as mean viral titer per 0.1 g of liver at 30 mg/kg, po twice daily administered 24 hrs post viral challenge measured on day 3 of viral infection. Type of assay: functional. In outline:
as §4

The test system of assay [15] is Punta Toro virus. Put plainly: Antiviral activity against 50 PFU Punta Toro virus Adames infected C57BL/6 mouse assessed as mean serum ALT levels at 30 mg/kg, po twice daily administered 24 hrs post viral challenge measured on day 3 of viral infection. The format is functional. In outline: as §1
Assay [16] concerns Punta Toro virus. Nature of the assay: Antiviral activity against 5000 PFU Punta Toro virus Adames infected C57BL/6 mouse assessed as mean viral titer per 0.1 g of liver at 10 mg/kg, po twice daily administered 24 hrs post viral challenge measured on day 3 of viral infection. The format is functional. In outline:
as §4

The test system of assay [17] is Pichinde virus. Put plainly: Antiviral activity against Pichinde virus An 4763 infected Syrian golden hamster assessed as animals with detectable virus level in serum at 50 mg/kg, po twice daily for 7 days administered 72 hrs post viral-challenge measured on day 7 of viral infection. Type of assay: functional. Put shortly:
as §2

Assay [18] has as its system Pichinde virus. Put plainly: Antiviral activity against Pichinde virus An 4763 infected Syrian golden hamster assessed as animals with detectable virus level in liver at 20 mg/kg, po twice daily for 7 days administered 24 hrs post viral-challenge measured on day 7 of viral infection. Type of assay: functional. In outline:
as §2

Assay [19] deals with Punta Toro virus. Nature of the assay: Antiviral activity against 50 PFU Punta Toro virus Adames infected C57BL/6 mouse assessed as mean day of death at 10 mg/kg, po twice daily for 5 days administered 24 hrs post viral challenge. The format is functional. Put shortly:
as §3

The test system of assay [20] is Punta Toro virus. Put plainly: Antiviral activity against 50 PFU Punta Toro virus Adames infected C57BL/6 mouse assessed as mean day of death at 30 mg/kg, po twice daily for 5 days administered 24 hrs post viral challenge. Type of assay: functional. Put shortly: as §3

Molecules are shown by their SMILES. Activity calls are given as the source filed them. The calls are words filed in the database; no cut-off is given here.

In the case of `NC(=O)c1nc(F)cnc1O` [FAVIPIRAVIR], the Activity was determined as 3302 IU/L in the assay with Punta Toro virus [1]; 25 IU/L in the assay on Punta Toro virus [4]; 3273 IU/L with Punta Toro virus [6]; 100% in the assay with Pichinde virus [9]; 9.5 days with Pichinde virus [11]; 199 IU/L with Punta Toro virus [15]. Besides, the Activity in the assay with Pichinde virus [17] was 100%; with Pichinde virus [18] it was 100%; in the assay with Punta Toro virus [19], 5.8 days; in the assay on Punta Toro virus [20] it was above 21 days. Further, the log10CCID50 with Pichinde virus [2] is reported as 5.7; with Pichinde virus [3] it was above 8.6; in the assay with Pichinde virus [5], below 5.1; in the assay on Punta Toro virus [8], below 5.1; in the assay on Punta Toro virus [10], below 2.8; with Punta Toro virus [12], below 2.9. In addition, the log10CCID50 in the assay with Pichinde virus [13] is listed as above 9; in the assay on Punta Toro virus [14] it was below 3.2; with Punta Toro virus [16], below 2.9. Also, in the assay on Punta Toro virus [7], the result was Active.

Regarding `NC(=O)c1ncn([C@@H]2O[C@H](CO)[C@@H](O)[C@H]2O)n1` [RIBAVIRIN], the Activity in the assay with Punta Toro virus [1] was determined as 2150 IU/L; in the assay on Punta Toro virus [4] it was 13 IU/L; with Punta Toro virus [6], 846 IU/L; with Pichinde virus [9], 100%; in the assay with Pichinde virus [11], 18 days; in the assay with Punta Toro virus [15], 131 IU/L. Also, the Activity is 100% in the assay with Pichinde virus [17], 100% in the assay on Pichinde virus [18], 5.3 days with Punta Toro virus [19] and above 21 days with Punta Toro virus [20]. The log10CCID50 was 4.2 in the assay with Pichinde virus [2]; 6.8 with Pichinde virus [3]; below 3.5 in the assay with Pichinde virus [5]; below 5 in the assay on Punta Toro virus [8]; below 2.8 in the assay with Punta Toro virus [10]; below 2.9 in the assay with Punta Toro virus [12]. The log10CCID50 in the assay on Pichinde virus [13] is on record as below 5.1; in the assay on Punta Toro virus [14], below 3.1; with Punta Toro virus [16], below 2.8. Also, in the assay with Punta Toro virus [7], the result was Active.
